Here are results for six compounds from PMC8327618 (Journal of the American Chemical Society, 2021).

Series [1] is described as follows: Spectroscopic characterization in 0.1 M NaOH. The note with it: in 0.1M NaOH(aq); for ε: at max absorption; for Φfl: relative to fluorescein. Format: physicochemical.
The nature of series [2]: pH titration of absorbance. Format: physicochemical. The settings on record: for phenolic pKa (transition to the dianion): absorbance at λmax vs pH, 10 mM buffers, 150 mM NaCl, 2 μM dye. The method in brief:
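Dichlorofluorescein dyes at 2 μM in 10 mM buffered solutions containing 150 mM NaCl, spanning pH 2.4 to 9.8 (intermediate steps 3.1–9.2); absorbance spectra recorded and normalized. Normalized absorbance at λmax plotted against pH and fitted to sigmoidal dose-response curves to obtain pKa; n = 3 independent determinations, error as ± SEM.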

Series [3] in a line: MTT reduction assay, cellular toxicity. Format: cell-based.
Another series deals with HEK293T (HEK) cells. Description: Cell permeability by fluorescence microscopy. The note with it: 500 nM, 20 min, 37 °C. It is filed as cell-based. In outline:
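HEK293T cells incubated with 500 nM test compound (free acid or acetoxymethyl ester forms) for 20 min at 37 °C, washed once with HBSS, then imaged by widefield fluorescence and DIC microscopy to assess uptake.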

For the compound “2’,7’-difluoro-3-phosphonofluorescein [compound 5]”, in series [1], the λem is on record as 508 nm, the λmax came to 488 nm, the ε is 84,000 M^−1cm^−1 and the Φfl was 0.94. Also, in series [2], the “phenolic pKa (transition to the dianion)” value is recorded as 4.8.

On to `O=c1ccc2c(-c3ccccc3P(=O)(O)O)c3ccc(O)cc3oc-2c1` [compound 6, 3-phosphonofluorescein], for which, in series [1], the λem is listed as 508 nm, the λmax was 487 nm, the ε was 75,000 M^−1cm^−1 and the Φfl amounted to 0.99. For the same compound, the “phenolic pKa (transition to the dianion)” value in series [2] was determined as 6.4.

Take “2’,7’-dichloro-3-sulfonofluorescein [sF.Cl, reference compound]”: in series [1], the λem is reported as 526 nm, the λmax was determined as 509 nm, the ε is given as 87,000 M^−1cm^−1 and the Φfl is reported as 0.89.

Consider `O=C1OC2(c3ccc(O)cc3Oc3cc(O)ccc32)c2ccccc21` [fluorescein, reference compound], for which, in series [1], the λem amounted to 514 nm, the λmax was found to be 491 nm, the ε is given as 88,000 M^−1cm^−1 and the Φfl was found to be 0.92.

In turn, “2’,7’-dichloro-3-carboxyfluorescein [2’,7’-dichloro-3-carboxy-fluorescein, reference compound]” gave a λmax in series [1] of 502 nm.

Turning to “2’,7’-dichloro-3-phosphonofluorescein [compound 4]”, in series [3], the cellular toxicity entry was “very low cellular toxicity”. In series [1], the λem is listed as 517 nm, the λmax stood at 498 nm, the ε is reported as 88,000 M^−1cm^−1 and the Φfl came out at 0.90. In series [2] (quantification of 5 nm hypsochromic shift with increasing pH), the “pKa of trianion formation (phosphonate, hypsochromic shift)” value is given as 7.8. In the series with HEK293T (HEK) cells, the “uptake into cells / cell permeability” value is recorded as “no uptake”.
